Data on nine compounds can be found in publication PMC9546099 (British Journal of Clinical Pharmacology, 2022).

Structures are written as SMILES. Several values for one entry are separate records, joined by “and”; a condition that tells them apart may be missing. Identical values can stand only once. Counter-ions that a name gives are not always drawn. Like-named read-outs stand apart in the source and are kept apart here.

The nature of series [1]: Metabolite profiling in plasma AUC pool by LC-AMS. The format is in vivo, human. Particulars: average, AMS radiodetection. An outline of the steps:
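A per-subject plasma AUC pool (Hamilton method) covered at least the last quantifiable time point. Plasma (5 g) was precipitated twice with acetonitrile, evaporated and resuspended in DMSO:acetonitrile:water 20:20:60. LC fractions were measured by AMS, with carbon content in duplicate. Peaks were assigned against spiked synthetic standards (UV 250 nm). Extraction recovery compared pool versus supernatant and reconstituted-extract radioactivity.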

The test system of another series is COMT. The following applies: cited from earlier work; for IC50: read-out: IC50 against COMT.
The conditions of series [2]: nonhuman primate [NHP]; cited from earlier work.
The conditions of series [3]: cited from earlier work.
Series [4] is classed as in vivo, human. The following applies: for Tmax: t max; for Tmax / Tlag: median (minimum - maximum). An outline of the steps: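 Plasma was precipitated with acetonitrile plus internal standards, vortexed and centrifuged. Supernatant was diluted with water for validated LC-MS/MS of parent and metabolites, with quantification limit 10 ng/mL and calibration curves and QC samples in every batch. Noncompartmental analysis per subject gave geometric mean (%CV) parameters, with tmax as median (min–max).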

The conditions of series [5]: cited from earlier work. The source holds these as a separate data set.
The nature of series [6]: Metabolite profiling in urine and faeces by LC-MS and off-line radiodetection. It counts as in vivo, human. The essentials: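 Urine was pooled per subject to ≥80% of recovered radioactivity and concentrated. Faeces were pooled to >90% of excreted radioactivity, plus cross-subject 48-72 h and 96-120 h pools; these were acetonitrile-extracted, dried and reconstituted in acetonitrile:water 20:80. Analysis used accurate-mass LC-MS (± switching, 70 000 resolution, 100-800 amu; HCD MS/MS 17 500) with off-line radiodetection, reported as % administered radioactivity.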

The conditions of series [7]: rat; cited from earlier work.
The conditions of series [8]: cited from earlier work. This is another data set of the same source.
Setting [9] is: male, human, plasma, oral, 100 mg.

Take `COc1cc(-c2nc(-c3c(C)c(Cl)c(C)[n+]([O-])c3Cl)no2)cc([N+](=O)[O-])c1O` [BIA 9‐1100, 2,5-dichloro-3-(5-(4-hydroxy-3-methoxy-5-nitrophenyl)-1,2,4-oxadiazol-3-yl)-4,6-dimethylpyridine 1-oxide]: the “% of total circulating radioactivity” value in [1] is listed as 2.96%.

As for `COc1cc(-c2nc(-c3c(C)c(Cl)c(C)[n+]([O-])c3Cl)no2)cc([N+](=O)[O-])c1O` [BIA 9‐1101, 2,5-dichloro-3-(5-(4-hydroxy-3-methoxy-5-nitrophenyl)-1,2,4-oxadiazol-3-yl)-4,6 dimethylpyridine 1-oxide], the “% of total circulating radioactivity” value in series [1] is on record as 0.39%.

By IC50 is commonly meant the concentration that inhibits the measured activity by half. For the compound `COc1c(O)cc(-c2nc(-c3c(C)c(Cl)c(C)[n+]([O-])c3Cl)no2)cc1[N+](=O)[O-]` [BIA 9‐1104, 2,5-dichloro-3-(5-(3-hydroxy-4-methoxy-5-nitrophenyl)-1,2,4-oxadiazol-3-yl)-4,6-dimethylpyridine 1-oxide], the “% of total circulating radioactivity” value in [1] is recorded as 6.59%. Moreover, in the series on COMT, the IC50 is 429 nM.

Broadly, the AUC(0-inf) is total exposure, with the tail of the curve extrapolated. Broadly, the AUC(0-t) is exposure summed from dosing to a finite time, without extrapolation to infinity. Low readings indicate less exposure, high ones more exposure. The Cmax is the peak of the concentration-time curve. As usually defined, the half-life is the time in which the quantity being followed falls by half. Read a low half-life as rapid decline. The term Tmax denotes the time at which the peak concentration occurs. As for `Cc1c(Cl)c(C)[n+]([O-])c(Cl)c1-c1noc(-c2cc(O)c(O)c([N+](=O)[O-])c2)n1` [opicapone, 2,5‐dichloro‐3‐(5‐[3,4‐dihydroxy‐5‐nitrophenyl]‐1,2,4‐oxadiazol‐3‐yl)‐4,6‐dimethylpyridine 1‐oxide, reference compound], in series [2], the “fraction of the dose recovered in faeces” value is “more than 70%”. Further, in series [3], the “dose proportionality of the pharmacokinetic profile” value was “dose‐proportional up to 1200 mg”. In series [4] (setting [9]), this compound showed an AUC(0-inf) of 1890 ng·h/mL, an exposure AUC(0-t) of 1830 ng·h/mL, a peak concentration (Cmax) of 600 ng/mL and a half-life of 1 h. Also, the Tmax in [4] (setting [9]) stood at 2 h. Moreover, the Tlag in [4] (plasma) is on record as 0.250 (0.250‐0.500) h. Moreover, the “% of total circulating radioactivity” value in series [1] is recorded as 12.1%. Moreover, the cytotoxicity entry in series [5] is “not to induce cytotoxicity”. For the same compound, in [6] (average, pooled faeces), the “% of the administered radioactivity excreted in faeces” value stood at 22.32%. Further, the “unchanged parent observed in urine” value in series [6] (in vivo) is reported as “Only trace amounts”. Also, the “fraction of the dose recovered in faeces” value in series [7] is on record as “more than 70%”.

`COc1c(OS(=O)(=O)O)cc(-c2nc(-c3c(C)c(Cl)c(C)[n+]([O-])c3Cl)no2)cc1[N+](=O)[O-].c1ccncc1` [BIA 9‐4584, pyridin-1-ium 5-(3-(2,5-dichloro-4,6-dimethyl-1-oxidopyridin-3-yl)-1,2,4-oxadiazol-5-yl)-2-methoxy-3-nitrophenyl sulfate]: the “% of total circulating radioactivity” value in series [1] is 2.30%.

In the case of `Cc1c(Cl)c(C)[n+]([O-])c(Cl)c1-c1noc(-c2cc(OS(=O)(=O)O)c(O)c([N+](=O)[O-])c2)n1` [BIA 9‐1103, 5-(3-(2,5-dichloro-4,6-dimethyl-1-oxidopyridin-3-yl)-1,2,4-oxadiazol-5-yl)-2-hydroxy-3-nitrophenyl sulfate], in series [4] (plasma, geometric mean (% CV)), the AUCt was 8120 (75.7) ng.h/ml and the C max was 115(48.7) ng/ml. For the same compound, the Tlag in series [4] (plasma) is listed as 1.05 (1.00‐2.00) h. Besides, the “% of total circulating radioactivity” value in series [1] was 58.6%. The “binding to plasma proteins” value in series [8] is on record as “more than 98%”. Also, the “pharmacological activity on COMT” value in the series on COMT was “pharmacologically inactive on COMT”. Further, in the series with COMT (listed as 3‐O‐sulfate‐opicapone), the “pharmacological activity on COMT” value was “pharmacologically inactive”.

`Cc1c(Cl)c(C)[n+]([O-])c(Cl)c1-c1noc(-c2cc(O[C@@H]3O[C@H](C(=O)O)[C@@H](O)[C@H](O)[C@H]3O)c(O)c([N+](=O)[O-])c2)n1` [BIA 9‐1106, 3-(5-(3-((2S,3R,4S,5S,6S)-6-carboxy-3,4,5-trihydroxytetrahydro-2H-pyran-2-yloxy)-4-hydroxy-5-nitrophenyl)-1,2,4-oxadiazol-3-yl)-2,5-dichloro-4,6-dimethylpyridine 1-oxide]: in series [4] (setting [9]), the AUC(0-t) worked out at 75 ng·h/mL, the highest concentration (Cmax) was determined as 33.6 ng/mL and the Tmax stood at 2 h. Also, the Tlag in series [4] (plasma) was 0.75 (0.500‐2.00) h. Also, the “% of the administered radioactivity in urine” value in series [6] (average, pooled urine) was 1.72% and < 2%.

As for `Cc1nc(Cl)c(-c2noc(-c3cc(O)c(O)c([N+](=O)[O-])c3)n2)c(C)c1Cl` [BIA 9‐1079, 5-(3-(2,5-dichloro-4,6-dimethylpyridin-3-yl)-1,2,4-oxadiazol-5-yl)-3-nitrobenzene-1,2-diol], the plasma concentration in series [4] (below the limit of quantification in almost all time points) is given as < 10 ng/mL. Further, in the series on COMT, the half-inhibitory concentration (IC50) was 128 nM.

Consider `COc1c(O)cc(-c2nc(-c3c(C)c(Cl)c(C)[n+]([O-])c3SC[C@H](N)C(=O)O)no2)cc1[N+](=O)[O-].Cl` [BIA 9‐5049, (R)-2-((2-amino-2-carboxyethyl)thio)-5-chloro-3-(5-(3-hydroxy-4-methoxy-5-nitrophenyl)-1,2,4-oxadiazol-3-yl)-4,6-dimethylpyridine 1-oxide hydrochloride], for which the “% of total circulating radioactivity” value in series [1] amounted to 3.72%.
